# E-selectin induc: E-selectin induction on HUVECs; 260,000 compounds, 0.37% hits; activation, % at 7.58 µM; P16581; HUVEC E-selectin immunofluorescence imaging; normalized: neutral wells 0, TNF-alpha wells 100;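 active = mean E-selectin-positive cell signal at least 10% of the positive control, reached in at least 60% of replicates, without over 20% cell loss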
#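 Read-out: % PE-positive cells | Test system: HUVEC | Doses: One compound dose added by pin transfer | Buffer or medium: EGM-2 over gelatin coat | Signal: Immunofluorescence imaging | Benchmarks: TNF-alpha, DMSO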
# Statin myotox sup: suppressors of simvastatin-induced myotoxicity in C2C12 myotubes; ATP luminescence, 48 h; scaled: DMSO 0, geranylgeraniol control 100; rescue of ATP level, % at 7.49 µM; 330,000 compounds, 0.78% hits; AID 602340;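 active = mean ATP rescue above about 67%, or every replicate alone reaching that limit, limit read from the data, passing the limit was not always enough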;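 note: myotubes were challenged with 10 µM simvastatin during compound exposure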
# FGF22 binding: shifts melting point of recombinant human FGF22; Q9HCT0; recombinant FGF22 thermal shift, SYPRO orange fluorescence; percent of sucrose octasulfate shift, DMSO zero; activity (Tm shift, normalised), % at 9.99 µM; 340,000 compounds, 1.5% hits; AID 651658;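 active = mean Tm shift, scaled 0 neutral to 100 positive control, at about 1.3% or above, every replicate too, limit read from the data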
# Target sequence (Q9HCT0 whole entry, looked up): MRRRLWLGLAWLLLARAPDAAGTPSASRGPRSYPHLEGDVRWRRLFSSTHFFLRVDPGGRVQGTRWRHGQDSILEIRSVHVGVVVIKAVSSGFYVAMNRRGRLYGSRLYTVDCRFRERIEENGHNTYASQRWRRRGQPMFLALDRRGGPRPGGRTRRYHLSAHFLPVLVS
# SIRT5 inh: sirtuin-5 (human) deacylase inhibition; Q9NXA8; Purified SirT5, succinyl-peptide AMC, trypsin-coupled fluorescence; 330,000 compounds, 1.1% hits; inhibition, % at 15 µM; AID 652115; in the data active = inhibition above about 15%
# Target sequence (Q9NXA8 whole entry, looked up): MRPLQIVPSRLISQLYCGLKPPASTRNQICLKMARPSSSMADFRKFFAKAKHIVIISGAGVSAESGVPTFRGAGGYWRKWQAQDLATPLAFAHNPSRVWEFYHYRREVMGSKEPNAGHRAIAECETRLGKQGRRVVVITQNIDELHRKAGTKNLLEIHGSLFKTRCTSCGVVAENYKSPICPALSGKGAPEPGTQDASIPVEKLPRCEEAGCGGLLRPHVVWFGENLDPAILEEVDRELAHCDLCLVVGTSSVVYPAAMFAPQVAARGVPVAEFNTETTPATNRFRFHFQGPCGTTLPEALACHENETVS
# FN deposition inh: fibronectin deposition inhibition; AH1F fibroblasts, Alexa488-fibronectin deposition fluorescence, overnight; 350,000 compounds, 0.086% hits; inhibition, % at 12.6 µM; AID 743247;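 active = mean inhibition across replicates of 30% or more, regardless of how many single replicates reach that level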;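 note: positive control wells lacked labelled fibronectin entirely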
#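 Material – AH1F fibroblast monolayer, labelled fibronectin deposition · Reagent – labelled fibronectin 24 nM · Timing – 1 h adhesion, overnight exposure · Measured by – fluorescence at 485 nm excitation, 525 nm emission · Read-out – inhibition of fibronectin deposition signal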
# Ecoli rRNA inh: inhibits bacterial ribosomal RNA function over humanized ribosomes | E. coli WT GFP vs humanized-ribosome RFP mutants, fluorescence, 24 h; stronger effect = lower value; DMSO median 0, no signal -100 | GFP signal change (wild-type ribosome), % (concentration not given with the values) | 350,000 compounds, 1.6% hits | AID 720706;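 active = significant combined selectivity score with lowered wild-type GFP, culture density cut under 30%, mutant RFP and density less affected; inactive = any of these conditions unmet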
# * marks the source's active call; other numbers are inactive results; . = no result given. In the library only some 4% were active in any assay of this set; here they are far more common.
SMILES,E-selectin induc,Statin myotox sup,FGF22 binding,SIRT5 inh,FN deposition inh,Ecoli rRNA inh
CC1CC(C)(C)N2C(=O)C3(Nc4ccccc4S3)c3cccc1c32 (stereo not given),.,29.1,.,.,.,.
C[C@@H]1CN([C@@H](C)CO)C(=O)c2cc(NC(=O)Nc3ccc4c(c3)OCO4)ccc2O[C@@H](C)CCCCO[C@H]1CN(C)Cc1ccccc1,-0.1,-28.9,-0.1,3.3,0.1,2.2
COc1ccccc1NC(=O)N[C@@H]1CC[C@@H](CC(=O)NCc2ccc(Cl)c(Cl)c2)O[C@H]1CO,0.6,-3.5,0.4,2.3,20.0,-0.9
COC(=O)CC#C[C@H](C)[C@@H](NS(=O)(=O)c1ccc(C)cc1)C1CCCCC1,0.3,.,42.0,.,-3.6,-7.4
CS(=O)(=O)N(Cc1ccc(F)cc1)Cc1nc2ccccc2c(=O)[nH]1,.,98.8*,.,.,.,.
O=C(/C=C/c1ccc([N+](=O)[O-])cc1)NCCc1ccccc1,0.3,.,0.3,-3.0,-3.1,3.6
COc1ccc2c3c(n(C)c2c1)[C@@H](CO)N(C(=O)NC(C)C)CC31CCN(CC2CCCCC2)CC1,-0.3,.,0.0,.,.,1.0
CCC(=O)N1CC2(C1)CN(S(C)(=O)=O)[C@@H](CO)c1c2c2ccc(OC)cc2n1C,-0.5,.,0.0,.,.,4.7
CCCNC(=O)COC(=O)c1ccc(S(=O)(=O)N2CCCC2)cc1,3.3,.,43.9*,-1.5,3.2,4.4
COc1ccc(NC(=O)N(C)C[C@@H]2OCCCC[C@H](C)Oc3ccc(NS(=O)(=O)c4ccc(Cl)cc4)cc3C(=O)N([C@H](C)CO)C[C@H]2C)cc1,-0.1,.,-0.2,6.1,4.8,0.4
CCCOc1ccc(/C(O)=C2/C(=O)C(=O)N(CCCn3ccnc3)C2c2ccc(C)o2)cc1 (stereo not given),-0.1,-6.5,-0.1,0.8,-9.1,-18.4*
CCC1CN(C(=O)N2CCC(C(=O)NCc3ccccc3C)CC2)c2ccccc2O1 (stereo not given),.,4.1,-0.1,-3.9,-1.8,-2.4
O=C(Nc1ccc(F)cc1)N1C[C@@H]2[C@H](c3ccccc31)[C@H](CO)N2C(=O)Cc1cccnc1,0.5,2.1,-0.4,-0.2,.,-2.8
O=C1/C(=C/c2cccnc2)Sc2ccccc21,.,93.0*,.,.,.,.
C[C@@H]1CCCCO[C@@H](CN(C)S(=O)(=O)c2cn(C)cn2)[C@@H](C)CN([C@H](C)CO)C(=O)c2cc(NS(=O)(=O)c3cn(C)cn3)ccc2O1,-0.1,.,-0.4,1.2,-10.6,4.8
C[C@H](CO)N1C[C@H](C)[C@H](CN(C)Cc2ccc(C(F)(F)F)cc2)OCc2ccccc2-c2ccccc2C1=O,-0.5,.,-0.4,13.6,-13.2,-7.0
O=C(Nc1cc(F)ccc1F)N1CC(=O)N2[C@H](C1)[C@@H](c1ccc(C#CC3CCCCC3)cc1)[C@@H]2CO,-0.8,.,-1.0,20.2*,.,6.9
COc1cc(C(N)=O)ccc1OCc1ccccc1,.,117.3*,.,.,13.5,.
CC(=O)Nc1cccc(C(=O)NNC(=O)c2ccc(NS(=O)(=O)c3cccs3)cc2)c1,-0.2,-3.6,0.1,-1.5,-3.6,6.4
Cc1nnc(N2C(=O)C(O)=C(C(=O)c3ccco3)C2c2ccc(F)cc2)s1 (stereo not given),.,-0.1,-0.1,.,-2.5,2.7
CCC(CC)c1nnc(NC(=O)C2=NNC(=O)CC2)s1,.,.,43.1*,1.9,-1.6,7.2
CC(/C=C/c1ccccc1)=N\Nc1nc(C)cc(C)n1,.,-7.7,.,.,9.0,.
COC(=O)[C@H](Cc1ccccc1)NC(=O)N1CCCCCC1,.,3.7,-0.1,-3.7,-1.7,3.3
CCCN(C)C[C@H]1Oc2cc(-c3ccncc3)ccc2S(=O)(=O)N([C@@H](C)CO)C[C@H]1C,0.0,5.5,1.1,2.5,-2.3,4.3
O=C(/C=C/Nc1ccc(Nc2ccccc2)cc1)c1cccs1,0.2,.,0.3,-2.2,2.4,-22.7*
SMILES,E-selectin induc,Statin myotox sup,FGF22 binding,SIRT5 inh,FN deposition inh,Ecoli rRNA inh
C[C@H](CO)N1C[C@H](C)[C@H](CN(C)C(=O)c2cnccn2)Oc2ncc(C#CCC3CCCC3)cc2C1=O,-2.3,13.3,-0.1,-0.3,-6.4,0.1
O=C(N[C@H]1CC[C@H](CCNS(=O)(=O)Cc2ccccc2)O[C@H]1CO)c1cnccn1,-0.1,-0.5,.,-0.4,0.4,-0.4
Cc1ccc(-n2ncc3c(SCc4ccccn4)ncnc32)c(C)c1,.,.,0.2,-2.4,.,-15.6*
CSc1nncn1/N=C/c1ccc2c(c1)OCO2,.,106.4*,.,.,-32.1,.
O=C(OCc1ccccc1)c1ccc(NCc2cc(O)ccc2O)cc1,-1.3,.,0.6,.,28.7,-36.4*
COc1cccc(/C=N/NC(=O)c2cc(-c3cccn3C)n[nH]2)c1,.,-10.9,.,1.8,.,-23.6*
O=C(Cn1[nH]c(=O)c2ccccc2c1=O)OCC(=O)c1ccc(F)cc1,0.3,1.4,-0.1,15.7*,1.6,0.9
CC(C)NC(=O)N[C@H]1CC[C@H](CCNS(=O)(=O)c2ccc(F)cc2)O[C@@H]1CO,-0.2,-5.9,0.1,9.4,.,2.7
CC(C)NC(=O)N(C)C[C@@H]1Oc2ncc(C#CC3CCCC3)cc2C(=O)N([C@H](C)CO)C[C@@H]1C,3.7,36.7,0.0,4.6,-13.3,1.9
CCO[C@H]1OC(C(=O)O)=C[C@@H](C)[C@@H]1CCCO,-0.1,-5.5,-0.2,-1.7,4.4,11.7
CSc1ncccc1C(=O)NCCc1ccccc1,0.1,2.3,43.2*,-2.3,-5.9,8.6
COc1ccc([N+](=O)[O-])cc1/C=N/NC(=O)Cc1ccccc1,.,.,43.8*,3.1,4.0,0.4
Cn1c(CNC(=O)c2ccco2)nnc1SCC(=O)Nc1c(F)cc(F)cc1Br,0.1,.,44.0*,-0.8,14.5,10.6
COCC(=O)OCC(=O)N1N=C(c2ccc(Cl)cc2)CC1c1ccco1 (stereo not given),.,.,44.0*,-1.4,0.0,-4.8
COc1ccc(CN(C)C[C@@H]2Oc3ccc(NS(C)(=O)=O)cc3CC(=O)N([C@H](C)CO)C[C@H]2C)cc1,.,15.1,-0.6,-0.4,.,-0.2
Cc1sc2nc(CN3CCN(S(=O)(=O)c4cccc5nonc45)CC3)[nH]c(=O)c2c1C,.,93.0*,.,.,.,.
CCCC/C(O)=C1\C(=O)CCCC1=NCCc1c(C)[nH]c2ccccc12,.,.,-0.4,-1.4,-0.4,-22.9*
C[C@@H]1CCCCO[C@H](CN(C)C(=O)Nc2ccccc2)[C@@H](C)CN([C@@H](C)CO)C(=O)c2cc(NC(=O)c3ccccc3)ccc2O1,.,.,-0.4,-4.5,-4.7,-1.1
C/C=C/c1cccc(-c2nc(C(=O)NC3CCC3)cc3c2[C@@H](CCO)N(S(=O)C(C)(C)C)C3)c1 (stereo not given in full),0.0,-12.4,0.2,22.4*,-17.1,-4.8
